Target: Procathepsin L (Homo sapiens, UniProt P07711)
Experiment: Inhibition of human recombinant Cathepsin L assessed remaining activity using Z-FR-AMC as substrate incubated for 30 mins by fluorometric assay
Procedure, shortened: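 Recombinant human cathepsins: L, B, V and K at 1.11 nM, S at 4.44 nM. Each was preincubated 30 min at 25 °C with 3333 to 0.006 nM compound. Z-FR-AMC was added at 40 μM final. AMC release rate over 0–30 min was compared with DMSO (ex/em 360/460). IC50 from four technical replicates.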

Sequence of Procathepsin L (P07711 whole entry): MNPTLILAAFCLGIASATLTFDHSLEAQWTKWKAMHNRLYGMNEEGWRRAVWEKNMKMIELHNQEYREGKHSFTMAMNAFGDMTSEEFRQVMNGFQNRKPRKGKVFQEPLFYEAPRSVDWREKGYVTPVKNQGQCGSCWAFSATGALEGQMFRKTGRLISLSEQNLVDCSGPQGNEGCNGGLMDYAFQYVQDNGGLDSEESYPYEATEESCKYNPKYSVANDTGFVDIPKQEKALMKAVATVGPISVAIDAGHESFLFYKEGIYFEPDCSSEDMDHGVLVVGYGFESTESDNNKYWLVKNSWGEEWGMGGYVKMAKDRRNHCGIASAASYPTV

## COC1=CC(=O)N(C(=O)/C=C/[C@H](C)NC(=O)[C@H](CCc2ccccc2)NC(=O)[C@H](CC2CCCCC2)NC(=O)[C@H](C(C)C)N(C)C)[C@H]1Cc1c[nH]c2ccccc12
  IC50: 6 pM
